Experimental data gathered from unrelated publications.
Compare with care: the assays were run in different laboratories.
Target: Muscarinic acetylcholine receptor M2 (CHRM2, Homo sapiens, UniProt P08172)
Tested at: 10 µM
One construct used (P08172 1-466): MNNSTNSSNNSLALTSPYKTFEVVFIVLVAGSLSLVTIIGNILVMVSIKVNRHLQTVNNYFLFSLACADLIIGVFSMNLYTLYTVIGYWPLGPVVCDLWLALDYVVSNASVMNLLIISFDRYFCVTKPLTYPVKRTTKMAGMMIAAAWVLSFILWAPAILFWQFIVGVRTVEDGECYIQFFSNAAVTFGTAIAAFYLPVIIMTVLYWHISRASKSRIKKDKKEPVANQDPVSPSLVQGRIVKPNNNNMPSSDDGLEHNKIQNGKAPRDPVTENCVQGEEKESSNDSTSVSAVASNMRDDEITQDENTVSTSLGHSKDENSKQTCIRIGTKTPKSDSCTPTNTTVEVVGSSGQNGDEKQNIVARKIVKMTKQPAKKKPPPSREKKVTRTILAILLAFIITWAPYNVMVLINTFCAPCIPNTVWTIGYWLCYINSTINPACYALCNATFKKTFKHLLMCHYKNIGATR

SMILES | test | measurement | result
Clc1ccc2c(C3CCN(CCc4c[nH]c5ccccc45)CC3)c[nH]c2c1 | ligand displacement, radioligand | inhibition | 15%
CN1CC[C@]2(C)c3cc(OC(=O)Nc4ccccc4)ccc3N(C)[C@H]12 | ligand displacement, radioligand | inhibition | 0%
c1ccc(C(NCCNC(c2ccccc2)c2ccccc2)c2ccccc2)cc1 | cell-free assay | inhibition | 45%
Nc1ncc(-c2nc(N3CCOCC3)nc(N3CCOCC3)n2)c(C(F)F)n1 | cell-free assay, radioligand | remaining signal | 117%
CCN(CC)CCCC[C@H](NC(=O)[C@H](CC(C)C)NC(=O)[C@H](C)NC(=O)[C@H](Cc1ccccc1)NC(=O)c1ccc(C(C)(C)C)cc1)C(=O)N[C@@H](CO)C(=O)OC | ligand displacement, radioligand | inhibition | -6%
COCc1c(-c2cc3cc(C)cc(OC)c3s2)c2c(N)ncnn2c1CN1CCNC(=O)C1 | ligand displacement, radioligand | inhibition | -1%
Cn1cncc1[C@@](O)(COc1ccc(C#N)cc1-c1ccc(OC(F)(F)F)cc1)c1ccc(C#N)cc1 | ligand displacement | inhibition | -11.9%
CC(C)N1CCC[C@H]1CNC(=O)c1cn(C2CCCC2)c(=O)c2c1c1ccccc1n2C | ligand displacement, radioligand | inhibition | 1%
Cc1c(N2CCNCC2)nc2ccc(Br)cc2c1C(=O)NC[C@H](CCC(=O)O)c1ccccc1Cl | ligand displacement | inhibition | 13.8%
C[C@H](C(=O)N[C@H]1COc2ccccc2[C@@H]1S(C)(=O)=O)c1ccc(F)cc1 | cell-free assay | inhibition | 5%
